Activity calls are given as the source filed them.
Experiments:
MM1.S [1] = assay: Upregulation of IFN in human MM1.S cells assessed as increase in ISG15 gene at 1 uM for 6 days by qRT-PCR analysis; assay type: functional, cell-based; conditions: time 6.0 day
MM1.S [2] = assay: Upregulation of IFN in human MM1.S cells assessed as increase in IFI44 gene at 1 uM for 6 days by qRT-PCR analysis; conditions: time 6.0 day
RPMI-8226 [3] = assay: Induction of cell cycle arrest in human RPMI-8226 cells assessed as increase in accumulation of cells at G1 phase at 1 uM for 6 days; assay type: functional, cell-based; conditions: time 6.0 day
Outline: (§1)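 Flow cytometric cell cycle analysis of RPMI-8226 and MM.1S cells treated with 1 μM DOT1L inhibitor or DMSO for 6 days. Sub-G1, G0-G1 and S phase populations scored. Summary is from 3 replications, mean ± SEM.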

RPMI-8226 [4] = assay: Upregulation of IFN in human RPMI-8226 cells assessed as increase in IFIT1 gene at 1 uM for 6 days by qRT-PCR analysis; assay type: functional, cell-based; conditions: time 6.0 day
RPMI-8226 [5] = assay: Upregulation of IFN in human RPMI-8226 cells assessed as increase in IFITM1 gene at 1 uM for 6 days by qRT-PCR analysis; conditions: time 6.0 day
MM1.S [6] = assay: Induction of apoptosis in human MM1.S cells assessed as necrotic cells at 1 uM for 6 days by annexin-V based propidium iodide staining based flow cytometric analysis (reference value: 0.16%); assay type: functional; conditions: time 6 day
RPMI-8226 [7] = assay: Induction of growth suppression in human RPMI-8226 cells assessed as reduction H3K79me3 at 1 uM for 3 days Western blot analysis; assay type: functional, cell-based; conditions: time 3.0 day
Outline: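 RPMI-8226 cells treated with 1 μM DOT1L inhibitor or DMSO for 3 days. H3K79 methylation probed by Western blot with […].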

MM1.S [8] = assay: Upregulation of IFN in human MM1.S cells assessed as increase in IFITM1 gene at 1 uM for 6 days by qRT-PCR analysis; assay type: functional, cell-based; conditions: time 6.0 day
MM1.S [9] = assay: Effect on human MM1.S cells assessed as change in IRF4 mRNA level at 1 uM for 3 days by ChIP-qPCR analysis; assay type: functional, cell-based; conditions: time 3.0 day
Outline: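 ChIP-qPCR for H3K79me2 at IRF4-MYC signaling genes after 1 μM inhibitor or DMSO for 3 days. Signal normalized to input DNA. An intergenic region 28 kb upstream of KLF2 served as negative control. Mean of 3 replications ± SEM.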

MM1.S [10] = assay: Induction of apoptosis in human MM1.S cells assessed as late apoptotic cells at 1 uM for 6 days by annexin-V based propidium iodide staining based flow cytometric analysis (reference value: 13.4%); assay type: functional; conditions: time 6 day
KMS-12-PE [11] = assay: Antiproliferative activity against human KMS-12-PE cells assessed as reduction in cell viability measured at 1 uM for 18 days; assay type: functional, cell-based; conditions: time 18.0 day
RPMI-8226 [12] = assay: Induction of apoptosis in human RPMI-8226 cells assessed as late apoptotic cells at 1 uM for 6 days by annexin-V based propidium iodide staining based flow cytometric analysis (reference value: 8.89%); assay type: functional; conditions: time 6 day
MM1.S [13] = assay: Upregulation of IFN in human MM1.S cells assessed as increase in IFITM1 gene at 1 uM for 6 days by qRT-PCR analysis; conditions: time 6.0 day
KMS-12-BM [14] = assay: Effect on human KMS-12-BM cells assessed as change in IRF4 mRNA level by qRT-PCR analysis; assay type: functional, cell-based
Outline: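 Basal MYC and IRF4 mRNA in untreated cells measured by qRT-PCR. Normalized to ACTB; mean of 3 replications ± SEM.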

RPMI-8226 [15] = assay: Induction of apoptosis in human RPMI-8226 cells assessed as viable cells at 1 uM for 3 days by annexin-V based propidium iodide staining based flow cytometric analysis (reference value: 91.2%); assay type: functional; conditions: RPMI-8226, 72 h, time 3 day, read-out: Activity
KMS-12-PE [16] = assay: Antiproliferative activity against human KMS-12-PE cells treated 3 days at 1 uM; assay type: functional, cell-based; conditions: time 3.0 day
Outline: (§2)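 Cell lines in 6-well plates, 2 × 10^4 to 8 × 10^5 cells/well, exposed to DOT1L inhibitor at 0.25-1 μM or DMSO, with medium and drug refreshed every 3 days. Viability read with Cell Counting Kit-8 on a microplate reader. Values normalized to untreated cells; mean of 3 replications ± SEM.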

MM1.S [17] = assay: Induction of cell cycle arrest in human MM1.S cells assessed as increase in accumulation of cells at G0 phase at 1 uM for 6 days; assay type: functional, cell-based; conditions: time 6.0 day; outline: as §1
KMS-12-PE [18] = assay: Effect on human KMS-12-PE cells assessed as decrease in IRF4 mRNA level at 1 uM for 6 days by qRT-PCR analysis; assay type: functional, cell-based; conditions: time 6.0 day
Outline: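 qRT-PCR of MYC and IRF4 after 1 μM DOT1L inhibitor for 6 days. Normalized to ACTB; mean of 3 replications ± SEM.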

KMS-12-BM [19] = assay: Antiproliferative activity against human KMS-12-BM cells treated 3 days at 1 uM; assay type: functional, cell-based; conditions: time 3.0 day; outline: as §2
MM1.S [20] = assay: Induction of apoptosis in human MM1.S cells assessed as viable cells at 1 uM for 6 days by annexin-V based propidium iodide staining based flow cytometric analysis (reference value: 77.4%); assay type: functional; conditions: 144 h, time 6 day, read-out: Activity
RPMI-8226 [21] = assay: Upregulation of FAM200B gene in human RPMI-8226 cells at 1 uM for 6 days by; assay type: functional, cell-based; conditions: time 6.0 day
Outline: (§3)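 Human myeloma lines RPMI-8226 and MM.1S exposed to 1 μM DOT1L inhibitor, or DMSO, for 6 days. Whole-genome expression profiled on gene expression microarray.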

RPMI-8226 [22] = assay: Upregulation of TP53TG3 gene in human RPMI-8226 cells at 1 uM for 6 days by; assay type: functional, cell-based; conditions: time 6.0 day
RPMI-8226 [23] = assay: Upregulation of APOL4 gene in human RPMI-8226 cells at 1 uM for 6 days by; assay type: functional, cell-based; conditions: time 6.0 day
MM1.S [24] = assay: Upregulation of CPED1 gene in human MM1.S cells at 1 uM for 6 days by; assay type: functional, cell-based; conditions: time 6.0 day; outline: as §3
RPMI-8226 [25] = assay: Upregulation of SOAT2 gene in human RPMI-8226 cells at 1 uM for 6 days by; assay type: functional, cell-based; conditions: time 6.0 day
RPMI-8226 [26] = assay: Upregulation of TP53I3 gene in human RPMI-8226 cells at 1 uM for 6 days by; assay type: functional, cell-based; conditions: time 6.0 day
MM1.S [27] = assay: Upregulation of HLA-DPB1 gene in human MM1.S cells at 1 uM for 6 days by; assay type: functional, cell-based; conditions: time 6.0 day; outline: as §3
RPMI-8226 [28] = assay: Upregulation of ACOT11 gene in human RPMI-8226 cells at 1 uM for 6 days by; assay type: functional, cell-based; conditions: time 6.0 day
RPMI-8226 [29] = assay: Upregulation of CCDC74B gene in human RPMI-8226 cells at 1 uM for 6 days by; assay type: functional, cell-based; conditions: time 6.0 day
RPMI-8226 [30] = assay: Upregulation of XKR3 gene in human RPMI-8226 cells at 1 uM for 6 days by; assay type: functional, cell-based; conditions: time 6.0 day
MM1.S [31] = assay: Upregulation of HLA-DRB1 gene in human MM1.S cells at 1 uM for 6 days by; assay type: functional, cell-based; conditions: time 6.0 day
MM1.S [32] = assay: Upregulation of NTNG1 gene in human MM1.S cells at 1 uM for 6 days by; assay type: functional, cell-based; conditions: time 6.0 day
MM1.S [33] = assay: Upregulation of SLC9A9 gene in human MM1.S cells at 1 uM for 6 days by; assay type: functional, cell-based; conditions: time 6.0 day
MM1.S [34] = assay: Upregulation of SMIM14 gene in human MM1.S cells at 1 uM for 6 days by; assay type: functional, cell-based; conditions: time 6.0 day

CC(C)N(C[C@H]1O[C@@H](n2cnc3c(N)ncnc32)[C@H](O)[C@@H]1O)[C@H]1C[C@@H](CCc2nc3cc(C(C)(C)C)ccc3[nH]2)C1 [PINOMETOSTAT]
active: Activity (MM1.S [1]) | Activity (MM1.S [2]) | Activity (RPMI-8226 [3]) | Activity (RPMI-8226 [4]) | Activity (RPMI-8226 [5]) | Activity (RPMI-8226 [7]) | Activity (MM1.S [8]) | Activity (MM1.S [9]) | Activity (KMS-12-PE [11]) | Activity (MM1.S [13]) | Activity (KMS-12-BM [14]) | Activity (MM1.S [17]) | Activity (KMS-12-PE [18]) | Activity (KMS-12-BM [19])
27.8%: Activity (MM1.S [10])
inactive: Activity (KMS-12-PE [16])
52.8%: viability at 1 µM (MM1.S [20])
0.05%: Activity (MM1.S [6])
76.6%: viability at 1 µM (RPMI-8226 [15])
17.5%: Activity (RPMI-8226 [12])

CC(C)N(CCCNC(=O)Nc1ccc(C(C)(C)C)cc1)C[C@H]1O[C@@H](n2cc(Br)c3c(N)ncnc32)[C@H](O)[C@@H]1O
0.21%: Activity (MM1.S [6])
77.8%: viability at 1 µM (RPMI-8226 [15])
42.4%: viability at 1 µM (MM1.S [20])
active: Activity (RPMI-8226 [21]) | Activity (RPMI-8226 [22]) | Activity (RPMI-8226 [23]) | Activity (RPMI-8226 [3]) | Activity (MM1.S [24]) | Activity (RPMI-8226 [25]) | Activity (RPMI-8226 [26]) | Activity (RPMI-8226 [7]) | Activity (MM1.S [8]) | Activity (MM1.S [27]) | Activity (MM1.S [9]) | Activity (RPMI-8226 [28]) | Activity (RPMI-8226 [29]) | Activity (KMS-12-PE [11]) | Activity (MM1.S [13]) | Activity (RPMI-8226 [30]) | Activity (KMS-12-BM [14]) | Activity (MM1.S [31]) | Activity (MM1.S [17]) | Activity (KMS-12-PE [18]) | Activity (MM1.S [32]) | Activity (MM1.S [33]) | Activity (MM1.S [34]) | Activity (KMS-12-BM [19])
inactive: Activity (KMS-12-PE [16])
20.2%: Activity (RPMI-8226 [12])

Reference: ChEMBL document CHEMBL5712901, “DOT1L inhibition blocks multiple myeloma cell proliferation by suppressing IRF4-MYC signaling” (2019)
